High-throughput results: PubChem BioAssay, several laboratories
Neddyl block = cullin neddylation inhibition; TR-FRET cullin neddylation, biochemical; calls only at 25 µM; AID 651699; P61081+Q13564; 0.58% of 360,000 active; in the data active means inhibition above about 36%
DNA FID counter = displaces DNA intercalator in HCV helicase counter-screen; DNA fluorescent intercalator displacement, fluorescence; inhibition, % at 7.9 µM; 0.17% of 290,000 active; AID 1845; in the data active means inhibition above about 37%;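 further: 0% = vehicle and 100% = reference compound; higher means more ethidium bromide displaced from hairpin DNA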
UBC13 inh = inhibitors of human UBC13 polyubiquitin chain formation | P61088 | TR-FRET | inhibition, % at 20 µM | 0.47% of 330,000 active; in the data active means inhibition above about 45%, passing the limit was not always enough
Target sequence (P61088 whole entry, looked up): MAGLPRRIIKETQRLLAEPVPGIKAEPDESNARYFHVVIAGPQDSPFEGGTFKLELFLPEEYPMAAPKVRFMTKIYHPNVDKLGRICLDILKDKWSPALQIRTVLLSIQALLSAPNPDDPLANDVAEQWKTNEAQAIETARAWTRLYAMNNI
Apaf1 inhib = blocks human Apaf-1 apoptosome activity | reconstituted apoptosome caspase-3 activity, DEVD-Rh110 fluorescence | AID 489030 | 0.71% of 330,000 active | inhibition, % at 20 µM | O14727; active means inhibition of at least 40% at 20 µM;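 further: plate controls were DMSO wells for no effect and DEVD-CHO caspase inhibitor wells for full effect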
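Material: reconstituted apoptosome with Apaf-1, cytochrome c, caspase-9, procaspase-3, dATP. Technique: Rh110 fluorescence intensity. Buffer or medium: pH 7.5 Hepes buffer with CHAPS, BSA, DTT. Times: 30 min plus 50 min, RT.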
RAD54 branch = blocks human RAD54 Holliday junction branch migration; Q92698; FAM/BHQ fluorescence; inhibition, % at 10.4 µM; 0.14% of 360,000 active;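 active means mean normalized replicate activity at least 40 and at least half of replicates scoring 40 or more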;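 further: 0% = median of neutral control wells and 100% = median of positive control wells; inhibitors cause a drop in the FAM fluorescence signal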
RAD52 inh = inhibitors of human RAD52 DNA annealing; P43351; recombinant RAD52 DNA annealing, FRET fluorescence; inhibition, % at 18.7 µM; 0.46% of 360,000 active; AID 651710;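 active means every replicate showing at least 50% inhibition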
Target sequence (P43351 whole entry, looked up): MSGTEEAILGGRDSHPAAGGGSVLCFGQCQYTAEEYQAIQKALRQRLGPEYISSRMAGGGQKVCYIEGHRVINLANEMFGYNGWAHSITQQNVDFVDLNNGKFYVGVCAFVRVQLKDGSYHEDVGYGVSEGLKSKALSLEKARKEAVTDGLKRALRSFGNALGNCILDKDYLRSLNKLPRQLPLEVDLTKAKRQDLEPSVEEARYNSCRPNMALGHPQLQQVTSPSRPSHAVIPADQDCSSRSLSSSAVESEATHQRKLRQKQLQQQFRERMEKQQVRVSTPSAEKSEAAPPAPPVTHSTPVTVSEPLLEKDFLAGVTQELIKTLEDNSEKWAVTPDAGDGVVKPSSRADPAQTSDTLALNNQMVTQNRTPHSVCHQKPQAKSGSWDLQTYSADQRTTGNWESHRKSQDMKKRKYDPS
Neddyl conf = confirmation of human cullin neddylation inhibitors | TR-FRET cullin neddylation biochemical assay | calls only at 25 µM | 13% of 1,800 active | shares compounds with Neddyl block; in the data active means inhibition above about 40%;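 further: neddylation substrate is the cullin 1 ring ligase complex with SKP2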
Numbers without * were called inactive; i = inactive; / = no result shown; + = active, no number. A selection: hits, their analogues and other compounds. The true share with any hit is near 1.6%.

SMILES	Neddyl block	DNA FID counter	UBC13 inh	Apaf1 inhib	RAD54 branch	RAD52 inh	Neddyl conf
C[C@@H]1CN([C@H](C)CO)C(=O)c2cccc(N(C)C)c2O[C@@H]1CN(C)S(=O)(=O)c1cn(C)cn1	/	/	/	/	8	-2	/
COc1cc(/C=N/n2nnnc2N)cc(OC)c1OC	+	-2	0	-5	-6	-8	i
CC(C)NC(=O)N(C)C[C@@H]1Oc2ccc(NC(=O)Nc3ccc(F)cc3)cc2CC(=O)N([C@H](C)CO)C[C@@H]1C	/	/	/	/	5	5	/
CCOc1cc(CNCC(C)C)cc(Cl)c1OCc1ccccc1	i	22	14	0	/	8	/
COc1cc2oc(-c3ccc(O)cc3)cc(=O)c2c(OC)c1O	+	-14	25	1	17	-3	i
Cc1ccc(-c2ccc([C@@H]3[C@H]4CN(S(=O)(=O)c5cccc(C)c5)CCCCN4[C@H]3CO)cc2)cc1	/	/	/	/	4	12	/
CCSc1nnc(NC(=O)c2cccc(S(=O)(=O)N(C)c3ccc(C)cc3)c2)s1	+	-2	-2	9	-6	/	i
COc1ccc2c3c([nH]c2c1)[C@@H](CO)N(C(C)=O)CC31CCN(C(=O)Nc2ccccc2F)CC1	/	/	/	/	/	11	/
CCS(=O)(=O)N1CC2(C1)[C@H](c1ccccc1)[C@@H](CO)N2C(=O)C1CCC1	/	/	/	/	/	-14	/
S=C(NCc1cccs1)Nc1ccccc1	i	3	4	6	/	-2	/
Cc1ccc(S(=O)(=O)Nc2cccc3c2O[C@@H](CN(C)Cc2ccccc2)[C@H](C)CN([C@H](C)CO)C3=O)cc1	/	/	/	/	3	9	/
Nc1nonc1-n1nnc(C(=O)N/N=C/c2ccc3c(c2)OCO3)c1CSc1ccccc1	+	-16	-10	7	-4	-3	i
O=C(NCc1cccnc1)C1CCN(S(=O)(=O)c2cc([N+](=O)[O-])ccc2Cl)CC1	i	/	1	2	4	-1	/
Cc1ccc2sc(N(CCCN(C)C)C(=O)CCS(=O)(=O)c3ccccc3)nc2c1C	i	41*	11	25	-13	8	/
N#C[C@@H]1[C@H](c2ccc(C#CCC3CCCC3)cc2)[C@@H](CO)N1C(=O)c1ccccn1	/	/	/	/	-4	-75	/
COCc1cc(C)nc(NC2CC(C)(C)NC(C)(C)C2)c1C#N	+	6	12	4	1	-5	+
Cc1ccc(Nc2nc(C)nc3c2oc2ccccc23)cc1	+	-20	7	8	/	-20	/
COc1ccc(C(CNC(=O)c2cccc(N(C)C)c2)N2CCCC2)cc1 (stereo not drawn)	i	-1	18	12	-10	/	/
COc1ccc2c3c(n(C)c2c1)[C@@H](CO)N(C(=O)CN(C)C)CC31CCN(Cc2nccs2)CC1	/	/	/	/	/	8	/
O=C1NC(c2ccccc2)=C(c2ccc3ccccc3n2)C(c2ccccc2)N1 (stereo not drawn)	+	-13	-22	23	3	-13	i
C[C@@H]1CN([C@H](C)CO)C(=O)c2cc(C#CC3CCCC3)cnc2O[C@H]1CN(C)C(=O)C1CCCCC1	/	/	/	/	-4	20	/
CNC(=O)C1=C[C@@H](c2ccc(OC)cc2)C[C@@H](OCCCCO)O1	/	/	/	/	-6	1	/
OC1CCN(c2c3c(nc4cc(-c5ccc(F)cc5)nn24)CCC3)CC1	+	-16	3	8	3	/	i
CN=C1c2cc3cc(OC)ccc3n2CCN1Cc1ccccc1	+	8	/	/	8	/	i
COc1ccc2oc(C(=O)OCC(=O)N(Cc3ccccc3)C(C)C)c(C)c2c1	+	/	-8	22	/	-14	i
SMILES	Neddyl block	DNA FID counter	UBC13 inh	Apaf1 inhib	RAD54 branch	RAD52 inh	Neddyl conf
CCCC#Cc1ccc([C@@H]2[C@@H](CO)N3CCCCN(CCC)C[C@@H]23)cc1	/	/	/	/	9	0	/
COc1cc(/C=N/NC(=O)c2nnn(-c3nonc3N)c2C(C)C)ccc1OCc1ccccc1	+	-15	-6	8	-3	-6	i
COc1ccc(-n2nc3c(N4CCC(C(=O)NCc5ccccc5C)CC4)nnc(C)c3c2C)cc1	i	18	17	59*	16	/	/
C[C@@H]1CN([C@H](C)CO)C(=O)c2cc(-c3cccc(F)c3)cnc2O[C@H]1CN(C)S(=O)(=O)c1cccc(F)c1	/	/	/	/	1	-3	/
COc1ccc(-c2cc(C(=O)OCC(=O)N3CCCCC3)c3ccccc3n2)cc1OC	+	/	13	13	/	-55	i
CCOc1cc(NC(=O)c2ccco2)c(OCC)cc1NC(=O)CCc1ccccc1OC	+	-17	-3	15	-3	/	i
Cc1ccc(NC(=O)c2ccc(OC(=S)N3CCOCC3)cc2)cc1	+	-4	2	2	-1	/	i
COc1nc(NCCc2ccc(OC)c(OC)c2)nc(OC)n1	i	-11	-5	4	3	/	/
CC(=O)c1coc2c1cc(O)c1ccccc12	i	0	-4	10	-4	/	/
N#CCn1c2ccccc2c2nc3ccccc3nc21	+	12	12	-3	/	2	i
CCCN(CCC)c1nc2ccccc2n2c(C)nnc12	i	-16	-9	19	-1	/	/
O=C(O)CC1NC(=S)N(c2ccccc2)C1=O (stereo not drawn)	i	-3	2	5	-10	/	/
CCCCC[n+]1ccn(-c2nc3ccccc3nc2[N-]S(=O)(=O)c2ccc(C)cc2)c1	+	-28	7	5	2	/	i
CCC1CCCCN1CCCNC(=O)c1cn(CC)c2ccc(S(=O)(=O)N3CCc4ccccc4C3)cc2c1=O (stereo not drawn)	i	49*	14	11	-5	13	/
CC(C)(C)c1ccc(OCC(=O)N/N=C/c2ccc(N3CCOCC3)cc2)cc1	+	-15	-9	30	-13	/	i
COCCNC(=O)C1CC2Cn3c(nc4cc5ccccc5cc43)C2N1C (stereo not drawn)	i	/	1	-2	-7	-4	/
O=C(NN=Cc1cc([N+](=O)[O-])ccc1O)c1cccc2ccccc12	i	/	/	/	/	-61	/
O=C(Nc1cccc(Cl)c1)N[C@@H]1CC[C@@H](CCNC(=O)C2CCCCC2)O[C@@H]1CO	/	/	/	/	-16	-5	/
COc1ccc(/C=c2\s/c(=C(/C#N)C(=O)NCc3ccco3)n(-c3ccccc3)c2=O)cc1	+	0	-16	-12	6	-71	i
